NR2E3 ag-1 = activates human NR2E3 receptor | CHO-S Gal4-NCOR/VP16-NR2E3 two-hybrid, luciferase | 0.35% of 360,000 active | AID 602229 | Q9Y5X4 | inhibition of corepressor binding, % at 3.98 µM;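 active = inhibition above the mean of all tested compounds plus 3 SD, cut at about 70% in these data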;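 also: 0% = DMSO with NR2E3 transfected cells and 100% = cells lacking NR2E3 construct; higher means lower luciferase signal from less NR2E3 corepressor binding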
Target sequence (Q9Y5X4 whole entry, looked up, the tested form may be a part): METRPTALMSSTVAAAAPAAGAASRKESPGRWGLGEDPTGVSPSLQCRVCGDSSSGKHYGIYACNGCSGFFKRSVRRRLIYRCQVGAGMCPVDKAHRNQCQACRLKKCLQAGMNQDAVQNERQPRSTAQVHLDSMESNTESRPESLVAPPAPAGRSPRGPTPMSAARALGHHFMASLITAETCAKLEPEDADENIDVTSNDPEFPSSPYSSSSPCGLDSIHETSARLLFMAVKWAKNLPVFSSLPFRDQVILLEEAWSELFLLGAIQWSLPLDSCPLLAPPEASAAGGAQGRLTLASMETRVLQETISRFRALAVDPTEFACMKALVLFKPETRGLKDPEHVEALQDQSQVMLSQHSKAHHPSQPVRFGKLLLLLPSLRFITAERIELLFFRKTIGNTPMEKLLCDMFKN
NR2E3 ag-2 = activates human photoreceptor nuclear receptor NR2E3; Q9Y5X4; GST-NR2E3/biotin-RetCOR TR-FRET, 1536-well; inhibition of corepressor binding, % at 4.78 µM; 0.12% of 320,000 active; AID 2300;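 active = percent inhibition above the cutoff of mean plus 3 SD of all tested compounds, set per screening campaign, cut at about 20% in these data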;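 also: 0% = DMSO wells and 100% = biotin wells as full block of FRET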
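System: GST-NR2E3 and biotin-RetCOR proteins; probe or stimulus: 7 nM biotin-RetCOR; doses: compound at 4.8 µM, single dose; schedule: Compound–protein incubation for 5 h at 4 °C; detection: time-resolved FRET; read-out: percent inhibition; controls: biotin wells as high control, 0.6% DMSO wells as low control; format: 1536-well plates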
TROY NFkB inh = blocks TROY-dependent signaling in reporter cells; 0.98% of 360,000 active; Q293 LMP1-TROYcd NF-kB luciferase reporter, 4 h; inhibition, % at 10 µM; AID 1347056;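 active = compounds whose plate-normalised and pattern-corrected inhibition of the luciferase reporter signal at the single screening dose is 50% or more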
EBV LMP1 NFkB = inhibitors of Epstein-Barr LMP1-induced NF-kappaB reporter; LMP1-induced NF-kappaB luciferase reporter cells, luminescence; inhibition, % at 12.5 µM; 0.69% of 350,000 active; AID 504558; in the data active = inhibition above about 41%;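 also: 0% = neutral control wells and 100% = reference inhibitor control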
HIF activator = HIF pathway transcriptional activation | U2OS HRE-luciferase reporter, luminescence; normalized: DMSO 0%, desferrioxamine 100% | activation, % at 7.5 µM (by protocol) | 0.32% of 300,000 active | AID 1910;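 active = mean activation of at least 10% of the iron chelator positive control signal, with at least half of replicates also reaching 10%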
* = called active by the depositor; / = not tested or not shown. In the library only some 2% were active in any assay of this set; here they are far more common.

SMILES | NR2E3 ag-1 | NR2E3 ag-2 | TROY NFkB inh | EBV LMP1 NFkB | HIF activator
CCC(=O)n1nc(NCc2ccc(OC)c(OC)c2)nc1NCc1ccc(OC)c(OC)c1 | -3 | 0 | 14 | 11 | 227*
COc1cccc(CNC(=O)c2ccc(C)c(S(=O)(=O)N3CCCCC3)c2)c1 | 1 | 2 | -6 | 12 | 0
COC(=O)c1c(C)[nH]c(C(=O)C(C)OC(=O)C2CC(=O)N(c3ccc(C)cc3)C2)c1C (configuration not stated) | 45 | -3 | 54* | 10 | /
CC(C)OC(=O)N(C)C[C@@H]1OCc2cn(nn2)CCCC(=O)N([C@H](C)CO)C[C@H]1C | -3 | / | -3 | -4 | /
O=C(NOCc1ccccc1)c1ccc(Cl)cc1Cl | -92 | -1 | 42 | 46* | /
CCOC(=O)N1CCN(Cc2nc3cc(NC(=O)c4ccco4)ccc3n2CC)CC1 | -37 | 3 | -2 | -6 | 2
Cc1cc(-c2nnc(CCC(=O)NC(C)(C)C34CC5CC(CC(C5)C3)C4)o2)no1 | -21 | 1 | -24 | -13 | 1
O=C1C=CC2C3C(=O)N(c4ccccc4)C(=O)C3C1N2Cc1ccccc1 (configuration not stated) | 14 | / | 55* | 23 | /
Cc1cc(Sc2nnc(/N=C/N(C)C)s2)c2ccccc2n1 | 18 | 2 | 35 | 70* | /
CN(C)S(=O)(=O)c1ccc(C(=O)NCC2CC2(Cl)Cl)cc1 (configuration not stated) | -6 | 3 | -4 | 43* | 0
Cc1ccsc1/C=C/c1ccc2cccc(O)c2n1 | -137 | -2 | -55 | -17 | 1
Cc1csc(NC(=O)CSc2nnc(-c3ccncc3)n2C)n1 | -6 | 6 | 20 | 4 | 0
C=CCN(c1ccc(C(=O)Nc2ccc3c(c2)n(C)c(=O)n3C)cc1)S(C)(=O)=O | -20 | -2 | -6 | 80* | 1
COc1cc(OC)cc(C(=O)NCC(=O)Nc2ccc(OC)c(Cl)c2)c1 | -27 | -2 | 6 | -3 | 0
CCCCCCc1cc2cc(C(=O)Nc3ccccc3)c(=O)oc2cc1O | -19 | 8 | 50* | -1 | /
Cc1ccccc1NC(=S)NNC(=O)c1csc2c1CCC(C)C2 (configuration not stated) | 12 | 1 | 80* | -14 | 0
O=C1CSC(c2ccc(F)cc2)N1c1nc2ccccc2s1 (configuration not stated) | 6 | -3 | -20 | 62* | 0
CCOC(=O)c1c(C)[nH]c(=S)c(C#N)c1-c1ccc(OC)cc1 | 0 | 14 | 0 | 5 | 0
O=C(Nc1ccccc1Cl)c1ccc(C(=O)Nc2ccccc2Cl)cc1 | 34 | / | 62* | 85* | /
Cc1ccccc1C(=O)NNC(=O)c1cc(N)cc([N+](=O)[O-])c1 | -25 | -2 | 57* | -2 | 0
Cc1ccc(NC(=S)c2nc3ccccc3s2)cc1 | 16 | 1 | 55* | -16 | -1
O=C(C1CCC(C(=O)N2CCc3ccccc32)CC1)N1CCc2ccccc21 (configuration not stated) | -25 | 0 | -2 | -1 | 0
CCC(=O)N1CCc2cc(S(=O)(=O)NCCC(=O)N3CCN(c4ccccc4)CC3)ccc21 | 21 | 1 | 7 | -10 | 0
COc1ccc(N2CCN(CCNC(=O)c3c(C)cc(=O)oc3C)CC2)cc1 | -31 | 3 | 11 | 51* | 0
O=C(Nc1ccccc1Cl)c1ccccc1 | -29 | 3 | -38 | -12 | 2
SMILES | NR2E3 ag-1 | NR2E3 ag-2 | TROY NFkB inh | EBV LMP1 NFkB | HIF activator
O=C(Oc1ccc(/C=N/n2cnnc2)cc1)c1cccc([N+](=O)[O-])c1 | 6 | 2 | 56* | 3 | 0
O=C(NCC(O)c1ccccc1)Nc1cccs1 (configuration not stated) | -54 | -2 | 1 | -15 | 1
COc1ccc(-c2c(C(=O)c3ccccc3)[nH]c(N)c2C(=O)NCc2ccccc2)cc1OC | 1 | / | 35 | / | /
O=C1/C(=C/c2ccccc2Cl)SC(=S)N1CCCC(=O)N(CCO)c1ccccc1 | -15 | 1 | 63* | 14 | 0
COC(=O)Nc1sc2c(c1C(=O)NCc1ccco1)CCCC2 | 21 | 1 | -17 | 56* | 0
CCOC(=O)C1=C(CCl)NC(=O)NC1c1ccc2c(c1)OCO2 (configuration not stated) | 9 | -2 | -5 | -6 | 0
CC(C)(C)c1ccc(/C=C2\SC(=O)N(CCNC(=O)c3cccc(S(=O)(=O)N4CCOCC4)c3)C2=O)cc1 | -31 | 1 | 84* | 20 | 0
COc1ccccc1-c1nc(-c2ccccn2)no1 | -103 | 4 | 66* | 62* | -3

Screening data as filed in PubChem BioAssay.
